Measured values reported in ChEMBL document CHEMBL1140745, “Rationalizing the activities of diverse cholecystokinin 2 receptor antagonists using molecular field points” (J Med Chem, 2008).
Residues, ends and D or L forms follow the SMILES beside them. *: point of attachment. NHPhenethyl = c1ccc(CCN*)cc1; Boc = CC(C)(C)OC(=O)*

Experiments:
[1] = target: T1, Gastrin/cholecystokinin type B receptor (Rattus norvegicus) (UniProt P30553); conditions: Stomach
T1 sequence (whole entry): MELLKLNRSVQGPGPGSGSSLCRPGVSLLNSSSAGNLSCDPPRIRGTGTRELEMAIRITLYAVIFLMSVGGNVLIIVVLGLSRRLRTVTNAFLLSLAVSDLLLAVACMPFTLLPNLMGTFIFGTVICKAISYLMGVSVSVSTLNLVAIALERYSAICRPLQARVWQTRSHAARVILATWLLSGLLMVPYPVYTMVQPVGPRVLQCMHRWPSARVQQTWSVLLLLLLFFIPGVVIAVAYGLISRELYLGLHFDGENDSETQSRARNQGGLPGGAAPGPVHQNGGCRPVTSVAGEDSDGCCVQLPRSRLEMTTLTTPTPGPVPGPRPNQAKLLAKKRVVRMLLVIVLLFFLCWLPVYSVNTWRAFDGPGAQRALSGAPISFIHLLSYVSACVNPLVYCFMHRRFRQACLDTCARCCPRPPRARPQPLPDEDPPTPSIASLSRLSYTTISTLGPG

[2] = target: T2, Cholecystokinin receptor type A (Cavia porcellus, UniProt Q63931); assay: Displacement of [125I]BH-CCK-8S from […] expressed in guinea pig pancreatic cells; format: cell-based
T2 sequence (Q63931 whole entry): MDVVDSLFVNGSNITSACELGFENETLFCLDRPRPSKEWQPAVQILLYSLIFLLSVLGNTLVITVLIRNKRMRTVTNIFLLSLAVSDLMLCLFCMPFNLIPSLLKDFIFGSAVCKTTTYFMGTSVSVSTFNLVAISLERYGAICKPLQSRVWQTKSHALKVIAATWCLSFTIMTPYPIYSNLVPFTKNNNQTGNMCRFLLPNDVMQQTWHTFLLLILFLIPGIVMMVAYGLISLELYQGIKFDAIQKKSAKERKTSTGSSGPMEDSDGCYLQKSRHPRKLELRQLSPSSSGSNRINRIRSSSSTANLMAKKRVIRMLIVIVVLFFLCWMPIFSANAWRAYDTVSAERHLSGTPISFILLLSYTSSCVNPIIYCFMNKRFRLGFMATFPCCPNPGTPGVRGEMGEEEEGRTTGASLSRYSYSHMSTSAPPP
Outline: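 Radioligand competition binding on guinea pig pancreas cell homogenates, using 20 pM [125I]BH-CCK-8S as the tracer. Affinity is reported as pKi. Results come from at least three separate experiments.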

Compound `C[C@@H](NC(=O)C[C@@H]1CCCN1C(=O)C1C2c3ccccc3C(c3ccccc32)C1C(=O)NCC12CC3CC(CC(C3)C1)C2)C(=O)O` (stereo partly specified) has a pKb [1] of 7.3 and a Ki [2] of 25100 nM.

For `O=C(O)C1C2c3ccccc3C(c3ccccc32)C1C(=O)NCC12CC3CC(CC(C3)C1)C2` (stereo unspecified), the pKb [1] was 5.6.

Compound `Nc1cccc2cc(C(=O)NCC34CC5CC(CC(C5)C3)C4)c(C(=O)N[C@@H](Cc3ccccc3)C(=O)Nc3cc(C(=O)O)cc(C(=O)O)c3)cc12` has a pKb [1] of 8.2 and a Ki [2] of 2510 nM.

Compound `Cn1ccc2cc(C(=O)N[C@@H](Cc3ccccc3)C(=O)Nc3cc(C(=O)O)cc(C(=O)O)c3)c(C(=O)NCC34CC5CC(CC(C5)C3)C4)cc21` has a pKb [1] of 9.8 and a Ki [2] of 3980 nM.

`Nc1cccc2cc(C(=O)N[C@@H](Cc3ccccc3)C(=O)Nc3cc(C(=O)O)cc(C(=O)O)c3)c(C(=O)NCC34CC5CC(CC(C5)C3)C4)cc12` gave a pKb [1] of 9 and a Ki [2] of 2510 nM.

`O=C(O)c1cc(NC(=O)[C@H](Cc2ccccc2)NC(=O)c2cc3cc[nH]c3cc2C(=O)NC2CCCCCC2)cc(C(=O)O)c1` was tested, and the pKb [1] was 9.3 and the Ki [2] was 3160 nM.

`O=C(O)c1cccc(NC(=O)c2nc(C3CCCCC3)[nH]c2COC23CC4CC(CC(C4)C2)C3)c1` showed a pKb [1] of 9.1.

For `O=C(O)c1cc(NC(=O)[C@H](Cc2ccccc2)NC(=O)C2C3c4ccccc4C(c4ccccc43)C2C(=O)NCC23CC4CC(CC(C4)C2)C3)cc(C(=O)O)c1` (stereo partly specified), the pKb [1] was 8.3.

For `C[C@](Cc1c[nH]c2ccccc12)(NC(=O)OC1[C@H]2C[C@@H]3C[C@@H](C[C@H]1C3)C2)C(=O)NC[C@H](NC(=O)CCC(=O)O)c1ccccc1` (stereo partly specified) [CI-988], the Ki [2] was 631 nM.

`Cc1cccc(NC(=O)N[C@@H]2N=C(c3ccccc3)c3ccccc3N(C)C2=O)c1` [L-365260] was tested, and the pKb [1] was 7.6 and the Ki [2] was 316 nM.

Compound `CC(C)C[C@H](NC(=O)[C@H](Cc1c[nH]c2ccccc12)NC(=O)OC(C)(C)C)C(=O)N[C@@H](CC(=O)O)C(=O)NCCc1ccccc1` (Boc-Trp-Leu-Asp-NHPhenethyl) has a pKb [1] of 6.9 and a Ki [2] of 7940 nM.

`CNc1cccc(NC(=O)N[C@@H]2N=C(c3ccccn3)c3ccccc3N(CC(=O)C(C)(C)C)C2=O)c1` [NETAZEPIDE] was tested, and the pKb [1] was 9.9 and the Ki [2] was 398 nM.

Compound `CC(=O)N1[C@H](CC23CC4CC(CC(C4)C2)C3)C(=O)N(Cc2ccccc2)c2ccccc2C(=O)C[C@H]1C(=O)NCC(=O)O` has a pKb [1] of 6.8 and a Ki [2] of 7940 nM.

For `O=C1NN(C(=O)Nc2ccc(Br)cc2)[C@H](c2ccccc2)[C@H]1c1ccccc1`, the pKb [1] was 5.9 and the Ki [2] was 20000 nM.

`O=C(O)c1cc(NC(=O)[C@H](Cc2ccccc2)NC(=O)c2cc3sccc3cc2C(=O)NCC23CC4CC(CC(C4)C2)C3)cc(C(=O)O)c1` gave a pKb [1] of 9.4 and a Ki [2] of 794 nM.

Work on `O=C(O)c1cccc(NC(=O)c2nc(-c3ccccc3)[nH]c2CC23CC4CC(CC(C4)C2)C3)c1` yielded a pKb [1] of 6.6 and a Ki [2] of 1260 nM.

With `O=C(O)c1cc(NC(=O)[C@H](Cc2ccccc2)NC(=O)c2cc3cc[nH]c3cc2C(=O)NCC23CC4CC(CC(C4)C2)C3)cc(C(=O)O)c1` the pKb [1] was 9.3.

`CN1C(=O)[C@H](NC(=O)Nc2cccc(-c3nnn[nH]3)c2)N=C(c2ccccc2)c2ccccc21` was tested, and the pKb [1] was 8.4 and the Ki [2] was 316 nM.

With `O=C(O)c1cc(NC(=O)[C@H](Cc2ccc(I)cc2)NC(=O)c2cc3cc[nH]c3cc2C(=O)NCC23CC4CC(CC(C4)C2)C3)cc(C(=O)O)c1` the pKb [1] was 9.1 and the Ki [2] was 2000 nM.

`O=C(O)c1cc(NC(=O)[C@H](Cc2ccccc2)NC(=O)c2cc3ccccc3cc2C(=O)NCC23CC4CC(CC(C4)C2)C3)cc(C(=O)O)c1` was tested, and the pKb [1] was 8.2.

For `COc1ccc(CCNC(=O)[C@H](CC(=O)O)NC(=O)[C@H](Cc2ccc3ccccc3c2)NC(=O)[C@H](Cc2c[nH]c3ccccc23)NC(=O)OC(C)(C)C)cc1`, the pKb [1] was 5.4 and the Ki [2] was 63.1 nM.
